Source: ChEMBL document CHEMBL4406875, “Design, synthesis and biological evaluation of amino acids-oleanolic acid conjugates as influenza virus inhibitors” (Bioorg Med Chem, 2019)
Calls of active or inactive are those of the source. No cut-off for these calls is given here.

How the values were obtained:
MDCK = experiment: Cytotoxicity against dog MDCK cells assessed as cell viability measured at 100 uM after 45 hrs by Celltiter-Glo luminescence assay; type: cell-based, Canis lupus familiaris
Outline: (§1)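 Viability screen of uninfected MDCK cells at 100 μM compound, read by CellTiter-Glo luminescence with DMSO as negative control; triplicate experiments.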

Influenza A virus [1] = experiment: Antiviral activity against Influenza A virus A/WSN/33(H1N1) infected in MDCK cells assessed as inhibition of virus-induced cytopathic effect at 100 uM measured after 45 hrs by CellTiter-Glo luminescence assay; type: functional, organism-based; settings: A/WSN/1933(H1N1)
Outline: (§2)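 Single-concentration screen at 100 μM in MDCK cells infected with A/WSN/33 under the same conditions: 1% FBS DMEM with 1 μg/mL trypsin, MOI 0.1, 45 h. Cytopathic effect was read by CellTiter-Glo luminescence against a DMSO negative control, from triplicate experiments.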

Influenza A virus [2] = experiment: Antiviral activity against Influenza A virus A/WSN/33(H1N1) infected in MDCK cells assessed as inhibition of virus-induced cytopathic effect measured after 45 hrs by CellTiter-Glo luminescence assay; type: functional, organism-based; settings: A/WSN/1933(H1N1)
Outline: (§3)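 MDCK cells (5,000/well) were seeded one day before infection. Infection medium was high-glucose DMEM with 1% FBS and trypsin (1 μg/mL). Compounds were added at various concentrations and cells infected at MOI 0.1. After 45 h, viability was read by CellTiter-Glo luminescence. IC50 was taken from dose-response curves, as the mean of duplicate samples from three independent experiments.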

Influenza A virus H3N2 = experiment: Antiviral activity against Influenza A virus A/Texas/50/2012(H3N2) infected in MDCK cells inhibition of virus-induced cytopathic effect measured after 45 hrs by CellTiter-Glo luminescence assay; type: functional, organism-based; outline: as §3
[3] = Cytotoxicity against dog MDCK cells assessed as cell viability measured at 100 uM after 45 hrs by Celltiter-Glo luminescence assay relative to control; type: cell-based, Canis lupus familiaris; settings: read-out: Activity; outline: as §1
[4] = Cytotoxicity against dog MDCK cells assessed as cell viability measured after 45 hrs by Celltiter-Glo luminescence assay; type: cell-based, Canis lupus familiaris
Outline: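 Non-infected MDCK cells were exposed to compound dilutions and viability was read by CellTiter-Glo luminescence. CC50 is the concentration reducing viability of uninfected cells by 50%, given as the mean of duplicate samples from three independent experiments.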

[5] = target: Hemagglutinin (Influenza A virus) (UniProt B4URE7); experiment: Inhibition of Influenza A virus HA-mediated chicken erythrocytes aggregation incubated for 30 mins
Outline: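 Compound was 2-fold serially diluted in saline from 100 to 1.56 μM and mixed with an equal volume of influenza virus (2 HA units). Chicken red blood cells (1% v/v in saline) were then added. After 30 min at room temperature, erythrocyte aggregation was scored by eye. An anti-HA monoclonal antibody served as positive control.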

Influenza A virus [6] = experiment: Antiviral activity against Influenza A virus A/WSN/33(H1N1) infected in MDCK cells assessed as inhibition of virus-induced cytopathic effect at 100 uM measured after 45 hrs by CellTiter-Glo luminescence assay relative to control; type: functional; settings: A/WSN/1933(H1N1); outline: as §2

Sequence of Hemagglutinin (Influenza A virus) (B4URE7 as listed by the source): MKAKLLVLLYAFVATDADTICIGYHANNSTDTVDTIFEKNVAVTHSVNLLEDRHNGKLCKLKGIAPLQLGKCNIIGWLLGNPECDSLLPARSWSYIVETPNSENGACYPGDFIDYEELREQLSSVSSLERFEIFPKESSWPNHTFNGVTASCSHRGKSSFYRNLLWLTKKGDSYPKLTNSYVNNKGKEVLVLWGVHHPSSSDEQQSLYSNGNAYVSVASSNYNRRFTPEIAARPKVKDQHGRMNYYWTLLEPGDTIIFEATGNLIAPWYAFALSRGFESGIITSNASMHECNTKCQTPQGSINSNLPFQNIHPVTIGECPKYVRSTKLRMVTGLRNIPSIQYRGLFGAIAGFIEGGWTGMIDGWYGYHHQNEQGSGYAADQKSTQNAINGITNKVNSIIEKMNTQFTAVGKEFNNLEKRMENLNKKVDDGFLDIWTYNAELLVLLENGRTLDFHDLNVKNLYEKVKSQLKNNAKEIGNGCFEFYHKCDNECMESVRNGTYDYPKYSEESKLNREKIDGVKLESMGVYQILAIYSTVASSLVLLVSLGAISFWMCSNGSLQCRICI

SMILES | Activity (MDCK) | inhibition (Influenza A virus [1]) | also measured
CSCC[C@H](NC(=O)[C@]12CCC(C)(C)C[C@H]1C1=CC[C@@H]3[C@@]4(C)CC[C@H](O)C(C)(C)[C@@H]4CC[C@@]3(C)[C@]1(C)CC2)C(=O)O | Toxic | Active | 
CC1(C)CC[C@]2(C(=O)N[C@@H](CO)C(=O)O)CC[C@]3(C)C(=CC[C@@H]4[C@@]5(C)CC[C@H](O)C(C)(C)[C@@H]5CC[C@]43C)[C@@H]2C1 | Toxic | Active | 
CC(C)C[C@H](NC(=O)[C@]12CCC(C)(C)C[C@H]1C1=CC[C@@H]3[C@@]4(C)CC[C@H](O)C(C)(C)[C@@H]4CC[C@@]3(C)[C@]1(C)CC2)C(=O)O | Toxic | Active | 
CC1(C)CC[C@]2(C(=O)N[C@@H](Cc3ccc(O)cc3)C(=O)O)CC[C@]3(C)C(=CC[C@@H]4[C@@]5(C)CC[C@H](O)C(C)(C)[C@@H]5CC[C@]43C)[C@@H]2C1 | Toxic | Active | 
COC(=O)[C@H](Cc1ccc(O)cc1)NC(=O)[C@]12CCC(C)(C)C[C@H]1C1=CC[C@@H]3[C@@]4(C)CC[C@H](O)C(C)(C)[C@@H]4CC[C@@]3(C)[C@]1(C)CC2 | Toxic | Active | 
CC1(C)CC[C@]2(C(=O)N3CCC[C@H]3C(=O)O)CC[C@]3(C)C(=CC[C@@H]4[C@@]5(C)CC[C@H](O)C(C)(C)[C@@H]5CC[C@]43C)[C@@H]2C1 | Toxic | Active | 
COC(=O)[C@H](Cc1c[nH]c2ccccc12)NC(=O)[C@]12CCC(C)(C)C[C@H]1C1=CC[C@@H]3[C@@]4(C)CC[C@H](O)C(C)(C)[C@@H]4CC[C@@]3(C)[C@]1(C)CC2 | Toxic | Active | 
CC1(C)CC[C@]2(C(=O)N[C@@H](Cc3ccccc3)C(=O)O)CC[C@]3(C)C(=CC[C@@H]4[C@@]5(C)CC[C@H](O)C(C)(C)[C@@H]5CC[C@]43C)[C@@H]2C1 | Toxic | Active | 
COC(=O)[C@H](Cc1ccccc1)NC(=O)[C@]12CCC(C)(C)C[C@H]1C1=CC[C@@H]3[C@@]4(C)CC[C@H](O)C(C)(C)[C@@H]4CC[C@@]3(C)[C@]1(C)CC2 | Toxic | Active | 
CC1(C)CC[C@]2(C(=O)N[C@@H](CCC(=O)O)C(=O)O)CC[C@]3(C)C(=CC[C@@H]4[C@@]5(C)CC[C@H](O)C(C)(C)[C@@H]5CC[C@]43C)[C@@H]2C1 | Toxic | Active | 
CC(C)[C@H](NC(=O)[C@]12CCC(C)(C)C[C@H]1C1=CC[C@@H]3[C@@]4(C)CC[C@H](O)C(C)(C)[C@@H]4CC[C@@]3(C)[C@]1(C)CC2)C(=O)O | Toxic | Active | 
CC1(C)CC[C@]2(C(=O)N[C@@H](CCCNC(=N)N)C(=O)O)CC[C@]3(C)C(=CC[C@@H]4[C@@]5(C)CC[C@H](O)C(C)(C)[C@@H]5CC[C@]43C)[C@@H]2C1 | Toxic | Active | IC50 (Influenza A virus [2]): 6.64 µM; IC50 (Influenza A virus H3N2): 14.1 µM; viability at 45 h, 100 µM [3]: 75%; CC50 at 45 h [4]: > 100 µM; inhibition [5]: Dose-dependent effect; inhibition at 100 µM (Influenza A virus [6]): 75%
COC(=O)CC[C@H](NC(=O)[C@]12CCC(C)(C)C[C@H]1C1=CC[C@@H]3[C@@]4(C)CC[C@H](O)C(C)(C)[C@@H]4CC[C@@]3(C)[C@]1(C)CC2)C(=O)OC | Toxic | Active | 
CC[C@H](C)[C@H](NC(=O)[C@]12CCC(C)(C)C[C@H]1C1=CC[C@@H]3[C@@]4(C)CC[C@H](O)C(C)(C)[C@@H]4CC[C@@]3(C)[C@]1(C)CC2)C(=O)O | Toxic | Active | 
COC(=O)[C@H](Cc1c[nH]cn1)NC(=O)[C@]12CCC(C)(C)C[C@H]1C1=CC[C@@H]3[C@@]4(C)CC[C@H](O)C(C)(C)[C@@H]4CC[C@@]3(C)[C@]1(C)CC2 | Toxic | Active | 
COC(=O)[C@H](CC(C)C)NC(=O)[C@]12CCC(C)(C)C[C@H]1C1=CC[C@@H]3[C@@]4(C)CC[C@H](O)C(C)(C)[C@@H]4CC[C@@]3(C)[C@]1(C)CC2 | Toxic | Active | 
COC(=O)[C@H](CCSC)NC(=O)[C@]12CCC(C)(C)C[C@H]1C1=CC[C@@H]3[C@@]4(C)CC[C@H](O)C(C)(C)[C@@H]4CC[C@@]3(C)[C@]1(C)CC2 | Toxic | Active | 

SMILES | Activity (MDCK) | inhibition (Influenza A virus [1]) | also measured
CC[C@H](C)[C@H](NC(=O)[C@]12CCC(C)(C)C[C@H]1C1=CC[C@@H]3[C@@]4(C)CC[C@H](O)C(C)(C)[C@@H]4CC[C@@]3(C)[C@]1(C)CC2)C(=O)OC | Toxic | Active | 
CCOC(=O)C1=C[C@@H](OC(CC)CC)[C@H](NC(C)=O)[C@@H](N)C1 [OSELTAMIVIR PHOSPHATE] |  |  | IC50 (Influenza A virus H3N2): > 100 µM; CC50 at 45 h [4]: > 100 µM
CC1(C)CC[C@]2(C(=O)N[C@@H](CC(=O)O)C(=O)O)CC[C@]3(C)C(=CC[C@@H]4[C@@]5(C)CC[C@H](O)C(C)(C)[C@@H]5CC[C@]43C)[C@@H]2C1 | Toxic | Active | 
COC(=O)[C@@H](NC(=O)[C@]12CCC(C)(C)C[C@H]1C1=CC[C@@H]3[C@@]4(C)CC[C@H](O)C(C)(C)[C@@H]4CC[C@@]3(C)[C@]1(C)CC2)[C@@H](C)O | Toxic | Active | 
COC(=O)[C@H](C)NC(=O)[C@]12CCC(C)(C)C[C@H]1C1=CC[C@@H]3[C@@]4(C)CC[C@H](O)C(C)(C)[C@@H]4CC[C@@]3(C)[C@]1(C)CC2 | Toxic | Active | 
CC1(C)CC[C@]2(C(=O)N[C@@H](Cc3c[nH]c4ccccc34)C(=O)O)CC[C@]3(C)C(=CC[C@@H]4[C@@]5(C)CC[C@H](O)C(C)(C)[C@@H]5CC[C@]43C)[C@@H]2C1 | Toxic | Active | 
COC(=O)[C@@H](NC(=O)[C@]12CCC(C)(C)C[C@H]1C1=CC[C@@H]3[C@@]4(C)CC[C@H](O)C(C)(C)[C@@H]4CC[C@@]3(C)[C@]1(C)CC2)C(C)C | Toxic | Active | 
CC1(C)CC[C@]2(C(=O)N[C@@H](Cc3c[nH]cn3)C(=O)O)CC[C@]3(C)C(=CC[C@@H]4[C@@]5(C)CC[C@H](O)C(C)(C)[C@@H]5CC[C@]43C)[C@@H]2C1 | Toxic | Active | 
CC1(C)CC[C@]2(C(=O)NCC(=O)O)CC[C@]3(C)C(=CC[C@@H]4[C@@]5(C)CC[C@H](O)C(C)(C)[C@@H]5CC[C@]43C)[C@@H]2C1 | Toxic | Active | 
C[C@@H](O)[C@H](NC(=O)[C@]12CCC(C)(C)C[C@H]1C1=CC[C@@H]3[C@@]4(C)CC[C@H](O)C(C)(C)[C@@H]4CC[C@@]3(C)[C@]1(C)CC2)C(=O)O | Toxic | Active | 
C[C@H](NC(=O)[C@]12CCC(C)(C)C[C@H]1C1=CC[C@@H]3[C@@]4(C)CC[C@H](O)C(C)(C)[C@@H]4CC[C@@]3(C)[C@]1(C)CC2)C(=O)O | Toxic | Active | 
COC(=O)[C@H](CCCNC(=N)N)NC(=O)[C@]12CCC(C)(C)C[C@H]1C1=CC[C@@H]3[C@@]4(C)CC[C@H](O)C(C)(C)[C@@H]4CC[C@@]3(C)[C@]1(C)CC2 | Toxic | Active | 
COC(=O)C[C@H](NC(=O)[C@]12CCC(C)(C)C[C@H]1C1=CC[C@@H]3[C@@]4(C)CC[C@H](O)C(C)(C)[C@@H]4CC[C@@]3(C)[C@]1(C)CC2)C(=O)OC | Toxic | Active | 
COC(=O)[C@H](CO)NC(=O)[C@]12CCC(C)(C)C[C@H]1C1=CC[C@@H]3[C@@]4(C)CC[C@H](O)C(C)(C)[C@@H]4CC[C@@]3(C)[C@]1(C)CC2 | Toxic | Active | 
COC(=O)[C@@H]1CCCN1C(=O)[C@]12CCC(C)(C)C[C@H]1C1=CC[C@@H]3[C@@]4(C)CC[C@H](O)C(C)(C)[C@@H]4CC[C@@]3(C)[C@]1(C)CC2 | Toxic | Active | 
COC(=O)CNC(=O)[C@]12CCC(C)(C)C[C@H]1C1=CC[C@@H]3[C@@]4(C)CC[C@H](O)C(C)(C)[C@@H]4CC[C@@]3(C)[C@]1(C)CC2 | Toxic | Active | 
CC1(C)CC[C@]2(C(=O)O)CC[C@]3(C)C(=CC[C@@H]4[C@@]5(C)CC[C@H](O)C(C)(C)[C@@H]5CC[C@]43C)[C@@H]2C1 |  | Active | 
